We go through eleven compounds from ChEMBL document CHEMBL3085681, “Synthesis of novel 1,2,3-triazole based benzoxazolinones: their TNF-α based molecular docking with in-vivo anti-inflammatory, antinociceptive activities and ulcerogenic risk evaluation” (Eur J Med Chem, 2013).

The target of series [1] is Prostaglandin G/H synthase 1 (Homo sapiens, UniProt P23219). The series is described as follows: Inhibition of COX1 (unknown origin).
Series [2] has as its system Rattus norvegicus. The series can be described thus: Antinociceptive activity in albino Wistar rat assessed as thermal-stimulus induced tail flick latency at 0.05 mmol/kg, po after 30 mins (reference value: 2.22 +/- 0.20 mins). Format: functional.
Series [3] relates to Rattus norvegicus. The series can be described thus: Antinociceptive activity in albino Wistar rat assessed as thermal-stimulus induced tail flick latency at 0.05 mmol/kg, po after 120 mins (reference value: 2.38 +/- 0.11 mins). Type of series: functional. On the technique in general: Thermal pain tests record how soon the animal reacts.
The next series is filed under the species Homo sapiens. The series is described as follows: Selectivity index, ratio of IC50 for COX1 (unknown origin) to IC50 for human recombinant COX2.
For series [4], the system named is Rattus norvegicus. The series is described as follows: Ulcerogenicity in albino Wistar rat assessed as gastric superficial mucosal damage at 0.15 mmol/kg, po by hematoxylin and eosin staining-based assay. Type of series: toxicity, organism-based, Stomach. The conditions noted are these: in vivo.
Series [5] concerns the target T1, Prostaglandin G/H synthase 2 (Homo sapiens, UniProt P35354).
T1 sequence (P35354 whole entry): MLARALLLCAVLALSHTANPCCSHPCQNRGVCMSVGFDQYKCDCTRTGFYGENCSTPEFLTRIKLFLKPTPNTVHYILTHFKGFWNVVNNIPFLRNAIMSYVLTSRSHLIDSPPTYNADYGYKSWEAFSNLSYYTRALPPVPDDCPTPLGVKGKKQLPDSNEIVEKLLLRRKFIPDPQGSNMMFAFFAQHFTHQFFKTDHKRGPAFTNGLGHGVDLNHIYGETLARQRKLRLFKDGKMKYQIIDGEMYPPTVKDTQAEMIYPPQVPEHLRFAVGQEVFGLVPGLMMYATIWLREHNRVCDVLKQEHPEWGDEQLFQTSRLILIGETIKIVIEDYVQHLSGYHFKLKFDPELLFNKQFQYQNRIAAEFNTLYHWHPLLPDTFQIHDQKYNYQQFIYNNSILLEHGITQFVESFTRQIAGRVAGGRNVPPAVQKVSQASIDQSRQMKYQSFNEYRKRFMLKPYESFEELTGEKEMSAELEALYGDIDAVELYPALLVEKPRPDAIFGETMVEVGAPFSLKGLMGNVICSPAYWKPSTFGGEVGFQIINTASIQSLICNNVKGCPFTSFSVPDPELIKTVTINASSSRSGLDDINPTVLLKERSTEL
The series can be described thus: Inhibition of human recombinant COX2 expressed in insect cell expression system using TMPD and arachidonic acid as substrate incubated for 1 min prior to substrate addition by spectrophotometry.

The subject of series [6] is Rattus norvegicus. The series can be described thus: Antinociceptive activity in albino Wistar rat assessed as thermal-stimulus induced tail flick latency at 0.05 mmol/kg, po after 60 mins (reference value: 2.54 +/- 0.05 mins). Type of series: functional.
Series [7] has as its system Rattus norvegicus. The series is described as follows: Antiinflammatory activity in albino Wistar rat assessed as inhibition of carrageenan-induced hind paw edema at 0.05 mmol/kg, po administered 1 hr prior to carrageenan challenge measured after 5 hrs by plethysmometric analysis relative to control. Type of series: functional. The method, boiled down:
(§1)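 Oedema raised by s.c. injection of 0.1 ml of freshly prepared 1% carrageenan in saline into the right hind paw. Test agents given orally at 0.05 mmol/kg, 1 h before carrageenan; saline vehicle control. Paw volume read by plethysmometer at 3 h and 5 h.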

Series [8] concerns Rattus norvegicus. The series is described as follows: Ulcerogenicity in albino Wistar rat assessed as gastric deep mucosal damage at 0.15 mmol/kg, po by hematoxylin and eosin staining-based assay. Format: toxicity, organism-based, Stomach. The note with it: in vivo.
The test system of series [9] is Rattus norvegicus. The series can be described thus: Ulcerogenicity in albino Wistar rat assessed as gastric muscular layer damage at 0.15 mmol/kg, po by hematoxylin and eosin staining-based assay. Format: toxicity, organism-based, Stomach. The note with it: in vivo.
The test system of series [10] is Rattus norvegicus. The series can be described thus: Ulcerogenicity in albino Wistar rat assessed as gastric surface epithelial damage at 0.15 mmol/kg, po by hematoxylin and eosin staining-based assay. Type of series: toxicity, organism-based, Stomach. The conditions noted are these: in vivo.
The test system of series [11] is Rattus norvegicus. The series can be described thus: Antiinflammatory activity in albino Wistar rat assessed as inhibition of carrageenan-induced hind paw edema at 0.05 mmol/kg, po administered 1 hr prior to carrageenan challenge measured after 3 hrs by plethysmometric analysis relative to control. Format: functional. In outline:
as §1
On the technique in general: Carrageenan injected into the paw causes an acute inflammation.

In the next series the test system is Mus musculus. The series can be described thus: Antinociceptive activity in mouse assessed as inhibition of acetic acid-induced writhing at 0.05 mmol/kg, po administered 30 mins prior to acetic acid-challenge measured after 20 mins relative to control. Type of series: functional. In outline:
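Writhing in mice by the Koster method. Six animals per group, compound given orally at 0.05 mmol/kg 30 min before i.p. 0.6% (v/v) acetic acid (80 mg/kg). Total writhes counted over 20 min after acetic acid injection.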

Series [12] is described as follows: Antiinflammatory activity in macrophages (unknown origin) assessed as inhibition of TNF-alpha secretion incubated for 2 hrs by ELISA relative to control. Format: functional, Macrophage. The method, boiled down: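 Macrophages grown in RPMI 1640 with 10% FBS, glutamine and penicillin/streptomycin, plated at 2 × 10^6 cells/mL. Pre-treated with cytochalasin D (2.5 µM per 10^6 cells) for 30 min, kept on throughout. Cells exposed to varying compound concentrations. TNF-α in supernatants measured by sandwich ELISA with TMB read at 450 nm, quantified against the kit standard.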

Series [13] relates to Rattus norvegicus. The series can be described thus: Antiinflammatory activity in albino Wistar rat assessed as inhibition of carrageenan-induced hind paw edema at 0.05 mmol/kg, po administered 1 hr prior to carrageenan challenge by plethysmometric analysis. Type of series: functional, organism-based. The conditions noted are these: TDE = time-dependent effect. The method, boiled down: as §1

A word on the IC50: it is the concentration at which inhibition is half-maximal. Usually inhibition in vivo stands for the change of the read-out against control, counted positive when it falls.

Activity calls are given as the source filed them. No cut-off for these calls is given here.

Prostaglandin G/H synthase 1, sequence (P23219 whole entry): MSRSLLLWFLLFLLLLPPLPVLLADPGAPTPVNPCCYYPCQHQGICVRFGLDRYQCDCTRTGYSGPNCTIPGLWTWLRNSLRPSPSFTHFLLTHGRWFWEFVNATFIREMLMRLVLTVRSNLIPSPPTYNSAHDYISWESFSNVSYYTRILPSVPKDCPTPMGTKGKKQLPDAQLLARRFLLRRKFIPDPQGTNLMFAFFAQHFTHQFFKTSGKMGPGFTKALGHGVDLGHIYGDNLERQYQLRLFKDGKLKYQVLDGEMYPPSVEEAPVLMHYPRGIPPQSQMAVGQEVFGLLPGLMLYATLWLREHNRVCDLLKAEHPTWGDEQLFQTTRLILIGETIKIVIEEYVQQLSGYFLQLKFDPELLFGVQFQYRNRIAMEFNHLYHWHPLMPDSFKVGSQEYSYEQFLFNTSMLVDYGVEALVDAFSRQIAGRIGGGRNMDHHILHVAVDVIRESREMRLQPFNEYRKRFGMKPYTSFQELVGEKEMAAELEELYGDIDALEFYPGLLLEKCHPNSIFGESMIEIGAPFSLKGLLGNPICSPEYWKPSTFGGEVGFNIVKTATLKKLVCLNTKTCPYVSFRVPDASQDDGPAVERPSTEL

For the compound `Cc1ccc2c(c1)oc(=O)n2Cc1cn(-c2ccc(Cl)cc2)nn1`, the IC50 stood at 389 µM in series [1] and 5.6 µM in [5]. Also, the figures for the Time with Rattus norvegicus [2], with Rattus norvegicus [3] and in the series with Rattus norvegicus [6] were 3.08 min, 3.34 min and 3.22 min, respectively. Further, the Ratio IC50 in the series listed under Homo sapiens amounted to 69.5. Moreover, the Activity entry in the series on Rattus norvegicus [4], in the series with Rattus norvegicus [8], with Rattus norvegicus [9] and in the series with Rattus norvegicus [10] was “Non-toxic” each time. The inhibition in vivo at 50 µmol/kg in the series with Rattus norvegicus [7] turned out to be 76.7%; with Rattus norvegicus [11] it was 74%.
As to `CCOc1ccc(-n2cc(Cn3c(=O)oc4ccccc43)nn2)cc1`, the inhibition result in the series with Rattus norvegicus [7] and with Rattus norvegicus [11] was “Active” in each case.
Regarding `COc1ccc2c(c1)c(CC(=O)O)c(C)n2C(=O)c1ccc(Cl)cc1` [INDOMETHACIN], the Time with Rattus norvegicus [2] is 3.12 min; in the series with Rattus norvegicus [3] it was 3.54 min; in the series on Rattus norvegicus [6] it was 3.68 min. The Activity entry in the series on Rattus norvegicus [4], in the series with Rattus norvegicus [8], in the series on Rattus norvegicus [9] and with Rattus norvegicus [10] was “Toxic” throughout. The inhibition in vivo at 50 µmol/kg in the series with Mus musculus worked out at 44.7%; in the series on Rattus norvegicus [7] it was 82.2%; in the series on Rattus norvegicus [11] it was 79.1%. In addition, the “inhibition (INH)” value in series [12] worked out at 64.01%.
Turning to `O=c1oc2ccccc2n1Cc1cn(-c2cccc([N+](=O)[O-])c2)nn1`, the inhibition entry in the series on Rattus norvegicus [7] and in the series on Rattus norvegicus [11] was “inactive” each time.
As to `O=c1oc2ccc(Cl)cc2n1Cc1cn(-c2ccccc2F)nn1`, the IC50 worked out at 138 µM in [1] and 3.1 µM in [5]. Besides, the figures for the Time with Rattus norvegicus [2], in the series on Rattus norvegicus [3] and with Rattus norvegicus [6] were 2.88 min, 2.64 min and 2.78 min, respectively. Further, the Ratio IC50 in the series filed under Homo sapiens came to 44.6. The Activity entry in the series on Rattus norvegicus [4], in the series on Rattus norvegicus [8], in the series with Rattus norvegicus [9] and in the series on Rattus norvegicus [10] was “Non-toxic” throughout.
As to `O=c1oc2ccc(Cl)cc2n1Cc1cn(-c2ccc(Cl)cc2)nn1`, the IC50 in [1] was 111 µM; in series [5], 2.7 µM. Also, the Ratio IC50 in the series listed under Homo sapiens is 41.2. Also, the Activity entry with Rattus norvegicus [4], in the series with Rattus norvegicus [8], in the series with Rattus norvegicus [9] and in the series with Rattus norvegicus [10] was “Non-toxic” in each case. In addition, the inhibition in vivo at 50 µmol/kg in the series with Rattus norvegicus [7] was 65.1%; in the series with Rattus norvegicus [11] it was 67.4%.
As to `O=c1oc2ccccc2n1Cc1cn(-c2cccnc2)nn1`, the inhibition entry with Rattus norvegicus [7] and in the series on Rattus norvegicus [11] was “Active” each time.
For `COc1ccc(-n2cc(Cn3c(=O)oc4ccccc43)nn2)cc1`, the inhibition entry with Rattus norvegicus [7] and with Rattus norvegicus [11] was “Active” each time.
As for `Cc1ccc2c(c1)oc(=O)n2Cc1cn(-c2ccccc2Cl)nn1`, the IC50 turned out to be 207 µM in series [1] and 3.6 µM in series [5]. The results for the Time in the series with Rattus norvegicus [2], with Rattus norvegicus [3] and in the series with Rattus norvegicus [6] were 2.18 min, 2.56 min and 2.44 min, respectively. Moreover, the Ratio IC50 in the series filed under Homo sapiens was found to be 57.6. The Activity result in the series on Rattus norvegicus [4], with Rattus norvegicus [8], with Rattus norvegicus [9] and in the series with Rattus norvegicus [10] was “Non-toxic” each time. For the same compound, the inhibition in vivo at 50 µmol/kg in the series on Rattus norvegicus [7] is 72.9%; with Rattus norvegicus [11], 71.8%. Further, the inhibition result in the series with Rattus norvegicus [13] was “tde”.
With `Cc1ccc2c(c1)oc(=O)n2Cc1cn(-c2ccc(F)cc2)nn1`, the values for the IC50 in series [1] and in series [5] were 175 µM and 2.4 µM, respectively. Also, the Time stood at 3.1 min in the series on Rattus norvegicus [2], 3.36 min in the series with Rattus norvegicus [3] and 3.24 min with Rattus norvegicus [6]. The Ratio IC50 in the series filed under Homo sapiens was 72.8. Also, the Activity entry with Rattus norvegicus [4], with Rattus norvegicus [8], in the series with Rattus norvegicus [9] and in the series with Rattus norvegicus [10] was “Non-toxic” in each case. Besides, the inhibition in vivo at 50 µmol/kg in the series with Rattus norvegicus [7] turned out to be 80.6%; with Rattus norvegicus [11], 81.4%.
As for `Cc1ccc2oc(=O)n(Cc3cn(-c4ccc(Br)cc4)nn3)c2c1`, the IC50 in series [1] came out at 188 µM; in series [5], 2.78 µM. Besides, the Time in the series with Rattus norvegicus [2] is on record as 2.62 min; in the series on Rattus norvegicus [3], 2.88 min; with Rattus norvegicus [6] it was 2.74 min. Besides, the Ratio IC50 in the series listed under Homo sapiens is 67.7. Also, the Activity entry with Rattus norvegicus [4], in the series on Rattus norvegicus [8], in the series with Rattus norvegicus [9] and in the series with Rattus norvegicus [10] was “Non-toxic” in each case. Further, the inhibition in vivo at 50 µmol/kg came to 41.8% with Mus musculus, 74.8% in the series on Rattus norvegicus [7] and 73.2% in the series on Rattus norvegicus [11]. In addition, in series [12], the “inhibition (INH)” value was determined as 50.95%. Further, the inhibition entry in the series on Rattus norvegicus [13] was “tde”.
